Experimental findings from ChEMBL document CHEMBL1126651, “Synthesis and biological evaluation of 1-[1-(2-benzo[b]thienyl)cyclohexyl]piperidine homologues at dopamine-uptake and phencyclidine- and sigma-binding sites” (J Med Chem, 1993) are described below.

Test [1] has as its target T1, Sodium-dependent dopamine transporter (Rattus norvegicus, UniProt P23977). Kind of test: Displacement of [3H]BTCP (1-[1-(2-benxo[b]thienyl)cyclohexyl]piperidine) from rat forebrain dopamine transporter. The gist of the method: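 Rat forebrain membranes (40000 g pellet) in 0.32 M sucrose/10 mM Tris·HCl pH 7.4. 0.4-0.6 nM [3H]BTCP incubated with test compound in 50 mM Na phosphate buffer, pH 7.4, for 90 min on ice. Nonspecific binding with 10 µM BTCP. Filtration, then scintillation counting. Six concentrations in triplicate, duplicate experiments on different preparations. IC50 taken as 50% inhibition of total binding.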
(In general: Loss of bound radioactivity is the signal in a displacement assay; it reports binding, not function.)

Test [2] in a line: Ratio of IC50 of [3H]cocaine to that of dopamine. It is filed as functional.
The target of test [3] is Glutamate NMDA receptor. The experiment in a line: Binding affinity of compound at site labelled by [3H]TCP in guinea pig brain homogenates. It is filed as tissue-based.
The species entered for test [4] is Rattus norvegicus. Kind of test: (§1) Compound is evaluated for [3H]dopamine uptake inhibition in rat forebrain. Format: functional.
In test [5] the target is T1, Sodium-dependent dopamine transporter. The experiment in a line: Inhibition of [3H]cocaine binding to rat forebrain […]. Summed up: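 Rat forebrain membranes washed in 0.25 M sucrose/10 mM Na2HPO4 pH 7.4. […] Filtration with ice-cold saline wash, then scintillation counting. Six concentrations in triplicate, duplicate experiments on different preparations. IC50 taken as 50% inhibition of total binding.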

The species named for test [6] is Rattus norvegicus. The description is as §1.
For test [7], the target named is Glutamate NMDA receptor. The experiment in a line: Ability to displace [3H]-TCP from rat brain homogenate. Format: tissue-based.
The target of test [8] is Glutamate NMDA receptor. Kind of test: Ability of compound to displace [3H]TCP from rat brain homogenates. It is filed as tissue-based.

T1 sequence (P23977 whole entry): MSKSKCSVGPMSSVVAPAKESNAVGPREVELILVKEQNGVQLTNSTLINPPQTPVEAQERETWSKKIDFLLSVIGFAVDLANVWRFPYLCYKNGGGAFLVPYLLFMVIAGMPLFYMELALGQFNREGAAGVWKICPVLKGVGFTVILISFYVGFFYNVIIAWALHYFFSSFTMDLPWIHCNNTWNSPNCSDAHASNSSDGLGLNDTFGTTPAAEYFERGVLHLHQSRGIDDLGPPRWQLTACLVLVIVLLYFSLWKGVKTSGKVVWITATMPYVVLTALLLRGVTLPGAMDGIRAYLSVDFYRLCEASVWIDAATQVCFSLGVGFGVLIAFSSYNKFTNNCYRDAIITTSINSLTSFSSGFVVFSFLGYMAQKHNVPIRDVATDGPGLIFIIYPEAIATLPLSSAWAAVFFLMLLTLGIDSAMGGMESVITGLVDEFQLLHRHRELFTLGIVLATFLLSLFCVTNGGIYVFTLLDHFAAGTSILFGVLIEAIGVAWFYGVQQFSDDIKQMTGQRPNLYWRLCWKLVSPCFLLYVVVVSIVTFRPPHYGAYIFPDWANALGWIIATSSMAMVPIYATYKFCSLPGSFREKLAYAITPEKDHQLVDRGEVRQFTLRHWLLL

What is called IC50 is the concentration at which inhibition is half-maximal. As a reminder, the Ki is the dissociation constant of the complex between target and ligand, obtained from inhibition or displacement. On to `NC1(c2cc3ccccc3s2)CCCCC1`, for which the half-inhibitory concentration (IC50) is 0.123 µM in test [1], 0.078 µM in the test filed under Rattus norvegicus [4] and 0.684 µM in test [5]. For the same molecule, the Ratio in test [2] was found to be 8.8. The inhibitory constant (Ki) on Glutamate NMDA receptor [3] is > 10 µM.
Taken in the same sequence, the figures for `c1ccc2sc(C3(N4CCCC4)CCCCC3)cc2c1` were 0.0067 µM, 0.011 µM, 0.012 µM, 1.1 and > 10 µM.
As to `COC(=O)[C@H]1[C@@H](OC(=O)c2ccccc2)C[C@@H]2CC[C@H]1N2C` [COCAINE], the IC50 in the test listed under Rattus norvegicus [6] worked out at 0.138 µM.
With `c1ccc2sc(C3(N4CCCCC4)CCCCC3)cc2c1`, the IC50 in test [1] was determined as 0.00066 µM; in the test listed under Rattus norvegicus [4] it was 0.009 µM; in test [5], 0.041 µM. For the same molecule, in test [2], the Ratio is 4.6. Besides, the inhibitory constant (Ki) at Glutamate NMDA receptor [7] was > 10 µM.
As to `c1ccc2sc(C3(N4CCCC4)CCCC3)cc2c1`, the half-inhibitory concentration (IC50) in test [1] amounted to 0.013 µM; in the test filed under Rattus norvegicus [4] it was 0.019 µM; in test [5], 0.026 µM. Further, the Ratio in test [2] worked out at 1.4. Also, the inhibitory constant (Ki) on Glutamate NMDA receptor [3] was > 10 µM.
Take `c1ccc2sc(C3(N4CCCCCC4)CCCCC3)cc2c1`: the IC50 in test [1] was found to be 0.018 µM; in the test filed under Rattus norvegicus [4], 0.043 µM; in test [5], 0.036 µM. In test [2], the Ratio amounted to 0.84. Further, the Ki on Glutamate NMDA receptor [3] is > 10 µM.
With `c1ccc2sc(C3(N4CCCCCC4)CCCCCC3)cc2c1`, the figures for the IC50 (in test [1]; in the test filed under Rattus norvegicus [4]; in test [5]) were 0.067 µM, 0.252 µM and 0.386 µM, respectively. In addition, in test [2], the Ratio was 1.5. Also, on Glutamate NMDA receptor [8], the Ki is > 10 µM.
For `c1ccc2sc(C3(N4CCCCCC4)CCCC3)cc2c1`, the half-maximal inhibitory concentration (IC50) in test [1] came to 0.021 µM; in the test filed under Rattus norvegicus [4], 0.132 µM; in test [5], 0.062 µM. For the same molecule, in test [2], the Ratio was 0.47. The Ki on Glutamate NMDA receptor [3] was > 10 µM.
In the same order, the values of `c1ccc2sc(C3(N4CCCCC4)CCCC3)cc2c1` are 0.015 µM, 0.024 µM, 0.076 µM, 3.2 and > 10 µM.
For `c1ccc2sc(C3(N4CCCCC4)CCCCCC3)cc2c1`, the IC50 came out at 0.019 µM in test [1], 0.055 µM in the test listed under Rattus norvegicus [4] and 0.111 µM in test [5]. In addition, in test [2], the Ratio is 2. On Glutamate NMDA receptor [8], the Ki is > 10 µM.
In the same order, the values of `c1ccc2sc(C3(N4CCCC4)CCCCCC3)cc2c1` are 0.013 µM, 0.027 µM, 0.052 µM, 1.9 and > 10 µM.
Taken in the same sequence, the figures for `NC1(c2cc3ccccc3s2)CCCCCC1` were 0.416 µM, 0.55 µM, 1.34 µM, 2.4 and > 10 µM.
In the case of `NC1(c2cc3ccccc3s2)CCCC1`, the IC50 in test [1] worked out at 0.63 µM; in the test listed under Rattus norvegicus [4], 0.148 µM; in test [5], 0.933 µM. For the same molecule, the Ratio in test [2] came out at 6.3. In addition, on Glutamate NMDA receptor [8], the Ki is > 10 µM.
